The list is not random: actives were taken first. Their share in the collection is about 9.8%.
PMI act = increases human mannose-6-phosphate isomerase activity; P34949; purified human PMI, coupled resazurin fluorescence, 20 min; hits give high values; 1 = vehicle control, 0 substrate-free wells; activation factor at 20 µM; 0.005% of 190,000 active;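 active means activation factor of 2 or more at 20 µM, relative to plate controls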
m-calpain inh = calpain II (pig) inhibition; purified calpain II, fluorogenic peptide substrate, 30 min; inhibition, % at 16 µM; 0.37% of 220,000 active;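 active means inhibition above about 50%, limit read from the data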
WT yeast gro inh = growth inhibition of WT yeast, mitochondrial fusion screen; inhibition, % at 10 µM; AID 1362; mitochondrial fusion phenotypic screen, WT strain; 2.1% of 190,000 active; in the data active means inhibition above about 58%; tested in S. cerevisiae
PMI act hi M6P = increases human PMI activity with near-saturating mannose 6-phosphate; 0.34% of 190,000 active; P34949; AID 1216; activation factor at 20 µM; coupled PMI enzyme assay, resazurin fluorescence, 20 min; hits give high values; 1 = untreated enzyme, 0 = substrate-free blank;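 active means activation factor of 2 or more at 20 µM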
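Test system: Human PMI in coupled enzyme assay | Input: 15 ng/mL PMI | Medium: HEPES-buffered pH 7.4 with magnesium and detergent | Compound: One concentration, 20 µM, in 1% DMSO | Incubation: Enzyme reaction with compound 20 min at room temperature | Detection: Diaphorase-driven resazurin-to-resorufin fluorescence, excitation 544, emission 590 nm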
Rad51 HR inh = blocks human Rad51 in homologous recombination | hRad51 DNA strand exchange, fluorescence dequenching | Q06609 | 0.085% of 200,000 active | inhibition, % at 10 µM;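 active means inhibition above 40% at the single screening dose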;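 further: 0% = DMSO control wells and 100% = blanks with heterologous ssDNA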
Target sequence (Q06609 whole entry, looked up): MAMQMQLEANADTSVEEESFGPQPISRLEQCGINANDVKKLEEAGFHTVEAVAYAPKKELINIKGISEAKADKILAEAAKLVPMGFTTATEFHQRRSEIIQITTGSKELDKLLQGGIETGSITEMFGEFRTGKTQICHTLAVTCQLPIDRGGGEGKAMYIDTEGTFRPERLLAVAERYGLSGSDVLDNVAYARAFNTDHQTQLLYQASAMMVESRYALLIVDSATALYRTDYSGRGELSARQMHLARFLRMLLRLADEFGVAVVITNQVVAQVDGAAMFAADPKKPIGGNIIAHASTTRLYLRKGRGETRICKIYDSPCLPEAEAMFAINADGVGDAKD
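System: hRad51 filaments on single-stranded DNA; reagent: Fluorescein- and BHQ1-tagged 47-mer duplex; compound dosing: one concentration, 10 µM final; timing: filaments 15 min 37 °C, then compound 30 min; measured by: fluorescein emission 520 nm, excitation 485 nm; benchmarks: per-plate controls and blanks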
L major viab = Leishmania major promastigote growth inhibition; Leishmania major promastigotes, resazurin fluorescence viability; inhibition, % at 10 µM; 9% of 200,000 active; in the data active means inhibition above about 50%;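 further: promastigotes grown with compound for 44 hours at 28 °C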
* marks the source's active call; other numbers are inactive results; nt = not tested or not shown.

SMILES	PMI act	m-calpain inh	WT yeast gro inh	PMI act hi M6P	Rad51 HR inh	L major viab
COC(=O)c1ccc(COC(=O)c2ccc(CO)cc2)o1	1	25	-14	1	-5	65*
N#CC1(Cc2ccccc2)c2ccccc2C=CN1C(=O)c1ccccc1 (stereo not drawn)	0.9	29	-9	0.9	-7	82*
Cc1nc2cc(NC(=O)Nc3ccccc3Cl)ccc2n1C	0.9	-10	13	0.9	-2	14
Cc1[nH]n(-c2ccc([N+](=O)[O-])cc2)c(=O)c1C=NCCN1CCN(C(=O)C(C)C)CC1	1	-9	63*	1	-5	-2
CC(C)OC(=O)COc1ccc(-c2ccccc2)cc1	1	16	-9	1	2	-8
CCOc1ccc2oc(C(=O)NC3CCN(Cc4ccccc4)CC3)c(C)c2c1	1.1	-62	20	1	14	83*
COc1ccccc1NC(=O)CC1S/C(=N/N=C2\CCCc3ccccc32)NC1=O (stereo not drawn)	0.9	-55	63*	0.9	nt	4
CC(C)c1ncc(S(=O)(=O)c2ccc(C(F)(F)F)cn2)c(N)n1	nt	-18	nt	nt	-6	nt
S=c1[nH]nc(Cc2ccc(Br)cc2)n1/N=C/c1ccc(Cl)cc1	0.5	5	93*	0.7	32	-5
Cc1nc(N2CCN(C)CC2)c2c(C)c(C(=O)Nc3ccc(F)cc3)sc2n1	0.9	-4	nt	0.9	11	8
Cc1cccc(NC(=S)N(CCCN2CCOCC2)C(C)c2cc3ccccc3o2)c1C (stereo not drawn)	1	-18	4	0.9	-16	80*
COc1cc([N+](=O)[O-])ccc1NC(=S)NC(=O)CC(C)(C)C	1	0	6	1	6	7
Cc1[nH]n(-c2ccccc2)c(=O)c1N=Nc1ccc2c(c1)OCO2	1.1	2	-11	0.9	-5	-3
CCN(CC)CCOc1cccc(C(C)C)c1	0.9	4	8	1	-2	83*
CCOC(=O)c1c(C)c(-c2ccccc2)n(CC(=O)NCCC(C)C)c1C	0.8	9	-11	0.8	0	-7
COc1ccc(NCC(=O)Nc2ccccc2C#N)cc1Cl	0.9	6	-1	0.9	4	87*
O=S(=O)(NC1CCN(Cc2ccccc2)CC1)c1cccc2cccnc12	1	21	-5	1	2	67*
Cc1cc(C)c(C)c(OCCCOc2cccc3cccnc23)c1	0.9	33	89*	1.1	nt	25
O=C1CC(N2CCN(C(c3ccccc3)c3ccccc3)CC2)C(=O)N1Cc1ccc(N2CCCC2=O)cc1 (stereo not drawn)	0.8	-12	9	0.9	-1	98*
CC1CCN(C2=NC(=O)/C(=C/c3cn(-c4ccccc4)nc3-c3cccc(S(=O)(=O)N(C)C)c3)S2)CC1	0.8	-159	-9	0.8	9	80*
O=C(/C=C/c1cccc(C(F)(F)F)c1)Nc1cccc(C(F)(F)F)c1	0.8	30	79	0.8	1	96*
CC1CCCN(C(=O)c2sc3cc([N+](=O)[O-])ccc3c2Cl)C1 (stereo not drawn)	1	68*	-1	1	-2	-1
Cc1cc([N+](=O)[O-])nn1CCC(=O)Nc1nccs1	0.9	-32	-4	1	6	-6
COc1ccc(-c2cn3cccnc3n2)cc1NC(=O)CC(C)C	1.1	-482	-1	1.1	-4	24
Cn1ncc(N=Cc2c(O)ccc3ccccc23)c1C(=O)Nc1cccc(Cl)c1	0.7	-28	-6	0.4	-304	10
SMILES	PMI act	m-calpain inh	WT yeast gro inh	PMI act hi M6P	Rad51 HR inh	L major viab
COC(=O)c1ccc(Nc2cc(C)nc3ccc(C)cc23)cc1	nt	-7	nt	nt	13	nt
CC(=O)NN1C(=O)c2ccccc2NC1c1ccc([N+](=O)[O-])o1 (stereo not drawn)	1	-3	6	0.9	3	66*
CCOC(=O)c1nn(-c2ccc(OC)cc2)c(=O)c2c(N)scc12	0.5	-40	14	0.7	3	0
Cc1cccc(S(=O)(=O)NNC(=O)c2sc(C)nc2C)c1	0.9	1	-4	1	0	1
NC(=O)C(=O)N/N=C/c1c(F)c(F)c(F)c(F)c1F	1	-22	7	1	-5	13
C=CCc1cc(OC)ccc1OCCOCCC(C(=O)OCC)C(=O)OCC	0.9	-2	0	0.9	0	54*
CCCCNC(=O)CO/N=C(\C)c1cc2ccccc2o1	1.1	-16	-9	1.1	3	37
COc1ccc(CC(=O)NNC(=O)c2c(-c3ccccc3Cl)noc2C)cc1OC	nt	0	nt	nt	nt	nt
N#CC1=C(N)C(C#N)(C#N)[C@H](c2ccoc2)[C@H]2CN(Cc3ccccc3)CC=C12	0.9	-204	6	1	-170	56*
CN(C)C(=O)CCCCCCCCC(=O)N(C)C	nt	-3	nt	nt	1	nt
CCN(c1ccc(NC(=O)CCNC(=O)c2ccco2)cc1)C(C)C	0.9	5	-9	0.8	3	54*
COc1ccc(NC(=S)N=Nc2c(O)[nH]c3ccccc23)cc1	nt	-4	nt	nt	9	nt
Cc1ccc(OCCCC(=O)NCc2ccco2)c(C)c1	1	-21	-3	1	-18	1
COc1ccccc1C(=O)Nc1nnc(-c2ccc(F)cc2)o1	0.9	1	9	0.9	0	15
COc1ccc(N2CCN(c3nc4ccccc4nc3NS(=O)(=O)c3ccccc3)CC2)cc1	0.8	-46	33	0.8	16	-2
O=C(Nc1nc(-c2ccc(S(=O)(=O)N3CCCCCC3)cc2)cs1)c1ccccc1	0.9	-393	13	1	-2	12
O=C(c1ccc(S(=O)(=O)N2CCCCC2)cc1)N1CCc2ccccc2C1	0.9	9	0	0.9	1	-2
CC(C)C(=O)N=C1SC2CS(=O)(=O)CC2N1Cc1ccc(Cl)cc1 (stereo not drawn)	nt	24	nt	nt	19	nt
Cc1ccccc1NC(=S)c1nc2ccccc2[nH]1	1	30	59	1.1	6	90*
COc1ccccc1Cn1c(/C=C/c2ccccc2)nc2ccccc21	1	-41	79*	1	4	44
O=C(CN1CCN(CC(=O)Nc2ccccc2Cl)CC1)Nc1ccc2c(c1)OCCO2	1.4	-38	4	2*	-9	23
O=C(NCc1csc(-c2cccs2)n1)C1CCC1	nt	-26	nt	nt	-10	nt

Screening results deposited in PubChem by several laboratories.
